Rows were chosen to be rich in hits. Some 2.1% of all compounds tested hit in one or more screens of this group.
RTF Ca sens inh = cardiac RTF calcium desensitization. 340,000 compounds, 0.12% hits. IANBD-labeled cardiac RTF, Ca2+ fluorescence. inhibition, % at 7.15 µM. AID 493244;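 active means inhibition above the mean inhibition of all tested compounds plus 3 SD, cut at about 17% in these data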;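 further: assay run at fixed EC70 calcium of 1.6 mM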
RTF Ca sens act = increases calcium sensitivity of human cardiac regulated thin filaments; IANBD-labeled TnC RTF fluorescence at EC20 calcium; 0% EC20 calcium, 100% full calcium; activation, % at 7.2 µM; 340,000 compounds, 0.24% hits; AID 493008;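 active means activation above the mean over all tested compounds plus 3 SD, cut at about 30% in these data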;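 further: rise in fluorescence read as greater calcium sensitivity of cardiac thin filaments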
SUMO Mot1 rescue = blocks SUMOylation pathway, rescuing yeast Mot1-301 growth. S. cerevisiae Mot1-301 growth rescue, ATP luminescence, 38.5C; percent above DMSO median, 100 means doubled. growth rescue, % at 18.8 µM. 320,000 compounds, 1% hits;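 active means every valid replicate shows activation above 250% relative to neutral control wells; inactive means the rest, any valid replicate at or below 250%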;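 further: OY570 slx delta 5 strain wells were the positive control but not used for scaling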
ARNT TACC3 PPI = ARNT/TACC3 interaction disruption; Q9Y6A5; AlphaScreen His-ARNT PAS-B/GST-TACC3 binding, luminescence; TACC3 fragment carries E629A point mutation; inhibition, % at 9.99 µM; 390,000 compounds, 0.66% hits;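 active means mean inhibition of replicates at least 50% and at least half of replicates each reaching 50%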;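 further: 0% = complete ARNT plus TACC3 wells and 100% = ARNT alone without TACC3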
UCH37 inh = blocks the human deubiquitinase UCH37 | purified proteasome/UCH37, Ub-AMC cleavage fluorescence | inhibition, % (test concentration not listed) | 330,000 compounds, 0.33% hits;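 active means mean inhibition over replicate wells above about 20%, limit read from the data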;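 further: 0% = compound-free wells with enzyme and 100% = wells lacking proteasome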
Target sequence (Q9Y5K5 whole entry, looked up): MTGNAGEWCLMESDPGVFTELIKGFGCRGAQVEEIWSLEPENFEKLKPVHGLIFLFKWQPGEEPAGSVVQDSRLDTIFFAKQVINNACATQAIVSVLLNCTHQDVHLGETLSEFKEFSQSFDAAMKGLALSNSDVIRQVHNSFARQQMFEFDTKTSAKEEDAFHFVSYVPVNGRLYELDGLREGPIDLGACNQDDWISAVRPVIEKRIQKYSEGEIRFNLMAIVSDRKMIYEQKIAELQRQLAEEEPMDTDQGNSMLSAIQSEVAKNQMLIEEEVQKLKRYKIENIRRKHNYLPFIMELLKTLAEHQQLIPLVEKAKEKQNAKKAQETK
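Material: human UCH37 enzyme supplied as purified proteasome complex. Measure: % inhibition of Ub-AMC cleavage fluorescence. Medium: pH 7.4 Tris-HCl (50 mM) with ovalbumin, ATP-MgCl2, DTT. Times: 30 min preincubation with enzyme, 25 min cleavage at room temperature. Detection: AMC fluorescence intensity at 355/460 nm.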
Efflux pump mplx = inhibitors of Candida antifungal efflux pumps expressed in yeast; AID 485275; 330,000 compounds, 0.44% hits; S. cerevisiae Candida pump triplex, Nile Red efflux; inhibition, % at 10 µM;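 active means plate passing quality check with inhibition over a set limit, or well fluorescence over plate mean plus 4 SD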;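 further: Nile Red retained in pooled yeast measured as flow cytometry median fluorescence; 0% = buffer negative control and 100% = Enniatin B positive control; higher means more Nile Red kept so more efflux inhibition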
Yeast cmpd fluor = flagged as fluorescent in efflux inhibitor counter-screen; shares compounds with Efflux pump mplx; S. cerevisiae AD/pABC3, compound fluorescence, flow cytometry; fluorescence ratio to DMSO, % at 10 µM; 1,700 compounds, 4% hits; AID 588517;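 active means fluorescence ratio to DMSO above its plate's cutoff, the plate mean ratio plus 5 SD, cut at about 210% in these data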;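 further: unstained yeast with no Nile Red so the signal is compound autofluorescence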
CaMdr1 efflux inh = Candida Mdr1 efflux pump inhibition. shares compounds with Efflux pump mplx. S. cerevisiae AD/CaMDR1, Nile Red efflux, flow cytometry. inhibition, % at 10 µM. 1,700 compounds, 1% hits. AID 588518; in the data active means inhibition above about 26%;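 further: 0% = DMSO vehicle and 100% = reference inhibitor; higher means more Nile Red retained so more efflux inhibition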
Cdr2 pump inh = inhibitors of Candida albicans Cdr2 efflux pump; shares compounds with Efflux pump mplx; S. cerevisiae AD/CaCDR2, Nile Red retention, flow cytometry; Nile Red retention ratio vs DMSO, % at 10 µM; 1,700 compounds, 4% hits; AID 588520; in the data active means Nile Red retention ratio vs DMSO above about 190%;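 further: higher ratio means more blocking of Cdr2 efflux of the dye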
Cdr1 pump inh = blocks the Candida albicans Cdr1 efflux pump in yeast | shares compounds with Efflux pump mplx | S. cerevisiae AD/CaCDR1, Nile Red efflux, flow cytometry | inhibition, % at 10 µM | 1,700 compounds, 1% hits | AID 588522;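 active means inhibition above the screen-wide mean plus twice its standard deviation, cut at about 32% in these data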
* = called active by the depositor; / = no result shown; + = active, no number.

SMILES	RTF Ca sens inh	RTF Ca sens act	SUMO Mot1 rescue	ARNT TACC3 PPI	UCH37 inh	Efflux pump mplx	Yeast cmpd fluor	CaMdr1 efflux inh	Cdr2 pump inh	Cdr1 pump inh
Cc1cc(C)n(CC(=O)N/N=C/c2cc([N+](=O)[O-])ccc2O)n1	-7.1	3.6	51.0	72.2*	/	18.9*	110.0	0.1	109.4	-0.1
CCc1cccc(C)c1NC(=O)c1ccc(CN2CCc3ccccc3C2)cc1	-3.0	-1.3	186.5	-15.1	4.4	21.8*	116.4	0.4	114.1	0.3
CC(CC(=O)Nc1cc(Cl)ccc1Cl)=NNC(=O)COc1cccc(C)c1	/	/	/	/	-2.2	/	/	/	/	/
O=C(CSc1nnc(-c2ccccc2)o1)N1CCN(c2ccccc2)CC1	-0.8	-2.4	-2.9	19.1	0.8	0.8*	107.2	0.1	100.7	-0.1
O=C(O)c1cc(NS(=O)(=O)c2ccc(N3CCCCC3)c([N+](=O)[O-])c2)cc(C(=O)O)c1	10.3	5.9	1.1	-4.2	6.6	11.4*	102.6	0.0	107.2	0.0
O=C(COc1ccc(Cl)cc1)NCC(=O)NN=Cc1cccs1	/	/	/	/	3.9	/	/	/	/	/
Cc1c(CCO)c(=O)[nH]n1S(=O)(=O)c1ccccc1	-4.4	2.4	1.9	/	-0.2	0.2	/	/	/	/
Nc1ccn(CC(=O)NCCc2ccccn2)c(=O)n1	0.7	-5.5	0.8	-0.4	0.7	2.8*	100.0	-0.2	104.2	0.0
O=C(CSc1n[nH]c(-c2ccc(Cl)cc2Cl)n1)Nc1ccccn1	6.8	1.3	5.8	-1.7	6.1	0.0	/	/	/	/
CCc1ccc(N=C2NC(=O)/C(=C/c3cc(OC)c(O)c(OC)c3)S2)cc1	-12.0	2.2	1.6	-3.1	3.1	0.5*	126.1	0.1	101.5	0.0
COc1cccc(NC(=O)C(=O)N/N=C/c2cc(C)n(-c3ccc(Cl)c(Cl)c3)c2C)c1	4.0	0.4	7.2	-0.1	/	0.7*	113.2	0.1	106.0	0.3
CC(=O)OCc1nc2sc3c(c2c(=O)[nH]1)CCCC3	8.7	-1.1	-12.7	-1.6	-2.4	0.1	/	/	/	/
CC(/C=N/NC(=O)c1cccs1)=C\c1ccco1	-4.8	6.7	274.4	-0.7	/	0.0	/	/	/	/
C=CCNC(=O)CC(=O)NN=Cc1ccccc1F	/	/	/	/	6.6	/	/	/	/	/
CCOC(=O)c1ccc(S(=O)(=O)NNS(=O)(=O)c2ccc(C)cc2)cc1	-1.2	-0.3	13.7	-10.2	2.4	2.1*	96.9	-0.1	100.8	0.0
COc1ccc(OC)c(NC(=O)CSc2nc3ccccc3c(=O)n2CCNC(C)=O)c1	-2.7	0.6	-2.9	-4.6	-1.2	0.6*	101.1	-0.2	98.1	-0.1
OCCN=C1CCCc2c1[nH]c1ccc(Cl)cc21	3.4	18.4	51.7	/	-21.7	0.6*	100.2	0.1	103.6	0.0
Oc1cccc(C=NNc2cccc3cccnc23)c1	/	/	/	/	-8.1	/	/	/	/	/
Cn1ccc(NC(=O)c2ccc(Cl)cc2)n1	-11.9	-1.2	20.4	-2.4	1.0	150.6*	105.6	-0.1	100.1	-0.1
CC(=O)N/C(=C\c1ccccc1)C(=O)OCc1ccccc1	0.8	-4.7	3.5	3.3	2.3	1.5*	97.0	-0.3	109.9	-0.3
CCOc1cccc(C=NNc2ccc(S(=O)(=O)N(CC)CC)cn2)c1O	/	/	/	/	3.2	/	/	/	/	/
O=C(COC(=O)c1sc2ccccc2c1Cl)NCC1CCCCC1	4.6	3.0	17.1	1.7	0.7	0.1	/	/	/	/
CSCCC(NC(=O)c1ccccc1Cl)C(=O)N(C)Cc1cccs1 (centres undefined)	-10.8	-0.7	-3.8	1.4	4.1	5.5*	101.1	0.0	106.3	0.1
Cc1ccc(C(C)C)cc1OCC(=O)Nc1nnc(C2CC2)s1	1.3	-1.8	11.1	-6.0	-0.9	0.0	101.1	-0.2	106.3	0.2
O=C(O)c1ccccc1N/C=C\[N+](=O)[O-]	-10.8	4.1	1.7	-2.2	-4.0	0.7*	96.6	0.0	97.7	-0.1
SMILES	RTF Ca sens inh	RTF Ca sens act	SUMO Mot1 rescue	ARNT TACC3 PPI	UCH37 inh	Efflux pump mplx	Yeast cmpd fluor	CaMdr1 efflux inh	Cdr2 pump inh	Cdr1 pump inh
CC(C)(C)NC(=O)C(=O)NNC(=O)COc1ccccc1	-3.2	-0.6	-17.1	-2.9	3.2	27.7*	100.2	0.0	105.7	0.1
Cc1cccc(C)c1-n1c(SCC(=O)N2CC(=O)Nc3ccccc32)nc2ccccc2c1=O	-2.8	0.4	-1.4	1.3	-0.2	8.2*	101.7	-0.2	124.8	94.6*
Cc1ccccc1-n1nc(C(=O)c2cccs2)cc(-c2nc3ccccc3[nH]2)c1=N	4.4	-1.6	7.8	21.1	8.2	0.3*	95.1	-0.1	103.8	-0.1
CCN(CCO)Cc1csc2cc(C)ccc12	-8.3	7.7	352.1	-7.1	3.3	7.5*	88.0	-0.3	96.3	-0.1
C(=NNc1ccc2ccccc2n1)c1ccc2c(c1)OCCO2	/	/	/	/	-74.6	/	/	/	/	/
COC(=O)C(C=NO)NC(=O)c1ccccc1 (centres undefined)	/	/	/	/	1.1	/	/	/	/	/
O=C(O)COc1ccccc1C=Nn1c(C2CCCCC2)n[nH]c1=S	/	/	/	/	1.5	/	/	/	/	/
Cc1ccc(C(=O)O)cc1-c1ccc(/C=C2\SC(=O)N(CC(=O)Nc3ccccc3)C2=O)o1	1.9	3.9	14.9	-2.2	-4.7	0.2	/	/	/	/
O=C(C[C@H]1CC[C@H](NC(=O)Nc2cc(F)ccc2F)[C@@H](CO)O1)Nc1ccc(-c2ccccc2)cc1	/	/	/	10.4	/	/	/	/	/	/
CCC(=O)N(Cc1ccc(C)cc1)Cc1cc2cc3c(cc2[nH]c1=O)OCO3	0.6	-5.8	10.4	/	-29.1	10.6*	104.7	0.0	108.1	0.2
COc1ccc(-c2nsc(C(=O)N(c3ccc(F)cc3)C(C(=O)NC3CCCC3)c3ccc(OC)cc3)c2N)cc1 (centres undefined)	-5.8	-0.6	-15.1	-2.3	-23.2	0.3*	106.8	0.1	106.0	-0.1
O=C(N/N=C/c1ccco1)c1cc(-c2ccccc2)n[nH]1	-7.8	-1.1	-34.8	/	/	-0.1	/	/	/	/
CC(=O)c1ccc(NC(=O)c2ccc3nc(-c4ccco4)c(-c4ccco4)nc3c2)cc1	7.9	-22.1	2.6	11.0	-20.0	0.0	/	/	/	/
CCC(=NNC(=O)c1nnn(-c2nonc2N)c1-c1cccc(OC)c1)c1ccc(C)cc1	/	/	/	/	-0.6	/	/	/	/	/
O=C(COCC(=O)N/N=C/c1ccc(F)cc1)N/N=C/c1ccc(F)cc1	0.1	-8.4	13.1	-0.1	/	1.8*	94.4	-0.2	100.1	0.0
COc1ccc(-c2nc(/C=C3\C(C)=Nc4ccccc43)c(O)o2)cc1	-14.9	20.4	11.8	5.5	5.4	0.0	/	/	/	/

Source: PubChem BioAssay (several laboratories)
